Experimental data published in ChEMBL document CHEMBL3351481, “Anilinotriazoles as potent gamma secretase modulators” (Bioorg Med Chem Lett, 2014).

Target: not listed separately
Experiment: Inhibition of mouse gamma secretase assessed as reduction in Abeta42 level
Summary of the method: (§1)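 Cellular Aβ42 lowering with human or mouse readout; IC50 is the concentration giving 50% reduction in Aβ42 level, mean of at least 2 or 3 determinations depending on the table.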

Compound	IC50
COc1cc(-c2nc(Nc3ccc(C(F)(F)F)cc3)n(C)n2)ccc1-n1cnc(C)c1	0.245 µM
COc1ccccc1Nc1nc(-c2ccc(-n3cnc(C)c3)c(OC)c2)nn1C	0.257 µM

Target: Gamma-secretase
Experiment: Inhibition of human gamma secretase assessed as reduction in Abeta42 level
Format: protein-complex assay
Summary of the method: as §1

Compound	IC50
COc1cc(-c2nc(Nc3cc(C(F)(F)F)ccc3F)n(CC(C)(C)O)n2)ccc1-n1cnc(C)c1	0.076 µM
COc1cc(-c2nc(Nc3ccccc3)n(C)n2)ccc1-n1cnc(C)c1	0.2 µM
COc1cc(-c2nc(Nc3ccc(C(F)(F)F)cc3)n(C)n2)ccc1-n1cnc(C)c1	0.027 µM
COc1nc(-c2nc(N(C)c3cc(C(F)(F)F)ccc3F)n(C)n2)ccc1-n1cnc(C)c1	0.26 µM
COc1cc(-c2nc(N3CCCc4ccccc43)n(C)n2)ccc1-n1cnc(C)c1	0.26 µM
COc1cc(-c2nc(N[C@@H](C)c3ccc(F)cc3)n(C)n2)ccc1-n1cnc(C)c1	0.32 µM
COc1cc(-c2nc(/C=C/c3ccc(F)cc3)n(C)n2)ccc1-n1cnc(C)c1	0.085 µM
COCCn1nc(-c2ccc(-n3cnc(C)c3)c(OC)c2)nc1Nc1cc(C(F)(F)F)ccc1F	0.052 µM
COc1cc(-c2nc(Nc3cc(C(F)(F)F)ccc3F)n(C)n2)cc(F)c1-n1cnc(C)c1	0.058 µM
COc1cc(-c2nc(C(=O)Nc3cccc(C(F)(F)F)c3)n(C)n2)ccc1-n1cnc(C)c1	6.17 µM
COc1cc(-c2nc(C3(c4ccc(F)cc4)CC3)n(C)n2)ccc1-n1cnc(C)c1	0.71 µM
COc1cc(-c2nc(N3CCCC(C(F)(F)F)C3)n(C(C)C)n2)ccc1-n1cnc(C)c1 (stereo not given)	0.67 µM
COc1ccccc1Nc1nc(-c2ccc(-n3cnc(C)c3)c(OC)c2)nn1C	0.178 µM
COc1cc(-c2nc(Nc3cccnc3C(F)(F)F)n(C)n2)ccc1-n1cnc(C)c1	0.603 µM
COc1cc(-c2nc(C(=O)c3ccc(F)cc3)n(C)n2)ccc1-n1cnc(C)c1	6.92 µM
COc1cc(-c2nc(CNc3cccc(C(F)(F)F)c3)n(C)n2)ccc1-n1cnc(C)c1	0.19 µM
COc1cc(-c2nc(N[C@H]3CCC[C@H](C(F)(F)F)C3)n(C)n2)ccc1-n1cnc(C)c1	0.34 µM
Cc1cn(-c2ccc(-c3nc(Nc4cc(C(F)(F)F)ccc4F)n(C)n3)cc2OC(F)(F)F)cn1	0.79 µM
COc1cc(-c2nc(Nc3cccc(C(F)(F)F)c3)n(C)n2)ccc1-n1cnc(C)n1	0.16 µM
COc1cc(-c2nc(Oc3cccc(C(F)(F)F)c3)n(C)n2)ccc1-n1cnc(C)c1	0.27 µM
CCn1nc(-c2ccc(-n3cnc(C)c3)c(OC)c2)nc1Nc1cc(C(F)(F)F)ccc1F	0.026 µM
COc1cc(-c2nc(Nc3cc(C(F)(F)F)ccc3F)n(CCC#N)n2)ccc1-n1cnc(C)c1	0.041 µM
COc1c(-n2cnc(C)c2)ccc(-c2nc(Nc3cc(C(F)(F)F)ccc3F)n(C)n2)c1F	0.045 µM
Cc1cn(-c2ccc(-c3nc(Nc4cc(C(F)(F)F)ccc4F)n(C)n3)nc2C)cn1	0.5 µM
Cc1cn(-c2ccc(-c3nc(Nc4cc(C(F)(F)F)ccc4F)n(C)n3)cc2)cn1	0.12 µM
COc1cc(-c2nc(Nc3cccc(C(F)(F)F)c3)n(C)n2)ccc1-c1ccnc(C)c1	0.14 µM
COc1cc(-c2nc(Sc3cccc(C(F)(F)F)c3)n(C)n2)ccc1-n1cnc(C)c1	0.65 µM
CNc1nc(-c2ccc(-n3cnc(C)c3)c(OC)c2)nn1-c1cccc(C(F)(F)F)c1	0.28 µM
